In ChEMBL document CHEMBL1833832, “The discovery of long-acting saligenin β₂ adrenergic receptor agonists incorporating a urea group” (Bioorg Med Chem, 2011):

Key:
[1] = biological target: Beta-2 adrenergic receptor (Homo sapiens, UniProt P07550); assay: Agonist activity at human beta2 receptor expressed in CHO cells assessed as cAMP accumulation; format: functional, cell-based
Liver microsomes = assay: Metabolic stability in human liver microsomes assessed as compound turn over ratio relative to verapamil; format: ADME, Microsome
[2] = biological target: Beta-1 adrenergic receptor (Homo sapiens, UniProt P08588); assay: Agonist activity at human beta1 receptor expressed in CHO cells assessed as cAMP accumulation; format: functional, cell-based
Sequence of Beta-1 adrenergic receptor (P08588 whole entry): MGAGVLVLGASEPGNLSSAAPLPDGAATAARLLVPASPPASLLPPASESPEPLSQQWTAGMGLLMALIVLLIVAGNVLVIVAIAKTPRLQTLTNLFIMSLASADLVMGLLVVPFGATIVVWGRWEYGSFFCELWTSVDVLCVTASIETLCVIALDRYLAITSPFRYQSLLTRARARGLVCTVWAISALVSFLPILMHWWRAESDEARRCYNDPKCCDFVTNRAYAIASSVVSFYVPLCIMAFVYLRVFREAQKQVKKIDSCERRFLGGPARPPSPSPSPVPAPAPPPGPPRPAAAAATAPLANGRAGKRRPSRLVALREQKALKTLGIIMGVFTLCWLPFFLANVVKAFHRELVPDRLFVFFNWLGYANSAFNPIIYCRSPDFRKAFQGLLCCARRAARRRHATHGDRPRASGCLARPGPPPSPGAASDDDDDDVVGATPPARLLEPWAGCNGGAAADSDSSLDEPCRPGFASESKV

[3] = Lipophilicity, log D of the compound at pH 6.4; format: physicochemical; details: buffer
[4] = biological target: Beta-2 adrenergic receptor (Cavia porcellus, UniProt Q8K4Z4); assay: Agonist activity at beta2 adrenergic receptor in guinea pig tracheal strip assessed as inhibition of electrically-induced bronchocontractile response; format: functional, tissue-based, Trachea
Sequence of Beta-2 adrenergic receptor (Cavia porcellus, UniProt Q8K4Z4) (Q8K4Z4 whole entry): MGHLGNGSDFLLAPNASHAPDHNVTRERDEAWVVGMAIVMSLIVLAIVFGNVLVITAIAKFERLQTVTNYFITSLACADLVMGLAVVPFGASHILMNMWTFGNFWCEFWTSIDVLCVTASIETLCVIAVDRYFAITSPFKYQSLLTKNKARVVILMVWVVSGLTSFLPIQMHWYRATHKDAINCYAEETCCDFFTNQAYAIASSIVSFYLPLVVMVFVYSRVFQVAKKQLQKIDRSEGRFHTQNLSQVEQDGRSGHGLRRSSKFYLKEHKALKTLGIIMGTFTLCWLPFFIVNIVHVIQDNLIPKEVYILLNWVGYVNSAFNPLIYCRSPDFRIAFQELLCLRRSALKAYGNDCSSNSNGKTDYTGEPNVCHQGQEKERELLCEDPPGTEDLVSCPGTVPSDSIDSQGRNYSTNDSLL

Cavia porcellus [5] = species: Cavia porcellus; assay: Bronchodilatory activity against electrically-stimulated contraction in guinea pig trachea assessed as onset time for bronchorelaxation activity; format: functional
How it was run: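 Isolated guinea pig trachea strips were superfused and contracted electrically. Agonist was perfused until maximal relaxation was reached. Onset was taken as the time for an EC50 concentration to reach 50% of maximal relaxant effect. Minimum n = 2.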

[6] = biological target: Beta-3 adrenergic receptor (Homo sapiens, UniProt P13945); assay: Agonist activity at human beta3 receptor expressed in CHO cells assessed as cAMP accumulation; format: functional, cell-based
Sequence of Beta-3 adrenergic receptor (P13945 whole entry): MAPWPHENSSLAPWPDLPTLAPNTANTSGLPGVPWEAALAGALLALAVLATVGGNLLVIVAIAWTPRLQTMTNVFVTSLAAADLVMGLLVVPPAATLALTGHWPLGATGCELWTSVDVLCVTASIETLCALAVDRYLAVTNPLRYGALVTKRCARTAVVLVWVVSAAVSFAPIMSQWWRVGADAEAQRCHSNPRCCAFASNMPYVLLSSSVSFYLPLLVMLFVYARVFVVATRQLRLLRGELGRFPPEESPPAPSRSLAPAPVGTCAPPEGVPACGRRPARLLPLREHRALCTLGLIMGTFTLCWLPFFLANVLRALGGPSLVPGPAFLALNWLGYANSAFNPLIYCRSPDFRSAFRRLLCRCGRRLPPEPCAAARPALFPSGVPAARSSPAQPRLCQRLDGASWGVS

[7] = Oral bioavailability in dog; format: ADME, organism-based, Canis lupus familiaris; details: in vivo
How it was run: (§1)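 Pharmacokinetics were run in male Han Wistar rat and Beagle dog, dosed intravenously and orally. Plasma clearance, steady-state volume of distribution, half-life and oral bioavailability were derived from the plasma profiles. Rat plasma samples were deconjugated before analysis.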

Cavia porcellus [8] = assay: Bronchodilatory activity against histamine-induced bronchospasm in guinea pig assessed as time taken for 50% recovery of bronchospasm at EC90 administered via nebulizer; format: functional
How it was run: (§2)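 In vivo guinea pig model with histamine-induced bronchospasm, measured in a plethysmograph chamber. Compound was given as a nebulised solution in dimethyl acetamide-saline vehicle. Potency is expressed as the EC90 nebuliser concentration.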

[9] = Oral bioavailability in Han Wistar rat at 2 mg/kg; format: ADME, organism-based; details: in vivo; how it was run: as §1
[10] = Half life in Han Wistar rat at 0.25 mg/kg, iv; format: ADME, organism-based; parameters: dose 0.25 mg/kg, route intravenous; details: in vivo; how it was run: as §1
[11] = Half life in Beagle dog at 0.05 mg/kg, iv; details: in vivo
[12] = Plasma clearance in Beagle dog at 0.05 mg/kg, iv
[13] = Oral bioavailability in Beagle dog at 0.25 mg/kg; details: in vivo
[14] = Plasma clearance in Han Wistar rat at 0.25 mg/kg, iv; format: ADME, organism-based; parameters: dose 0.25 mg/kg, route intravenous; how it was run: as §1
Cavia porcellus [15] = species: Cavia porcellus; assay: Bronchodilatory activity against histamine-induced bronchospasm in the guinea pig; format: functional; how it was run: as §2
Cavia porcellus [16] = assay: Bronchodilatory activity against histamine-induced bronchospasm in guinea pig assessed as time taken for 50% recovery of bronchospasm at 10 times EC90 administered via nebulizer; format: functional; how it was run: as §2
Canis familiaris = assay: Liver blood flow in Beagle dog at 0.05 mg/kg, iv; details: in vivo
[17] = AUC in Han Wistar rat at 2 mg/kg, po; format: ADME, organism-based; parameters: dose 2 mg/kg, route oral; details: plasma
How it was run: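 Oral absorption in rat was measured as AUC using a deconjugated HPV model.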

Rattus norvegicus = assay: Liver blood flow in Han Wistar rat at 0.25 mg/kg, iv; format: ADME, organism-based; parameters: dose 0.25 mg/kg, route intravenous; details: in vivo
[18] = Volume of distribution at steady state in Han Wistar rat at 0.25 mg/kg, iv; format: ADME, organism-based; parameters: dose 0.25 mg/kg, route intravenous; details: in vivo, read-out: Vdss; how it was run: as §1
[19] = Volume of distribution at steady state in Beagle dog at 0.05 mg/kg, iv; details: in vivo, read-out: Vdss

Sequence of Beta-2 adrenergic receptor (Homo sapiens, UniProt P07550) (P07550 whole entry): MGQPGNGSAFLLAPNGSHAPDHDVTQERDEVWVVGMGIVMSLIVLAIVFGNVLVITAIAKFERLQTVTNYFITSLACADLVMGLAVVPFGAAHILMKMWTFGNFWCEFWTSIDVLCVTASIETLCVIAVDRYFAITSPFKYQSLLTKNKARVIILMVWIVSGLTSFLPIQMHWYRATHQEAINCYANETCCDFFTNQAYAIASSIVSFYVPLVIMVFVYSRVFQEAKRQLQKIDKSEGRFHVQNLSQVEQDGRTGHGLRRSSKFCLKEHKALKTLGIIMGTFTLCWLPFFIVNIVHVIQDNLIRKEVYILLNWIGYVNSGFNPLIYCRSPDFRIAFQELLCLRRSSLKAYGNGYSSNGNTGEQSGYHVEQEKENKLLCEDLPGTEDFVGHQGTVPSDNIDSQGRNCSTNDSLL

Compound | EC50 [1] [nM] | fold change (FC) (Liver microsomes) | EC50 [2] [nM] | logD [3] | EC50 [4] [nM] | Time (Cavia porcellus [5]) [min] | EC50 [6] [nM] | other results
CC(=O)O.CCNC(=O)Nc1cccc(CCCCOCCCCCCNC[C@H](O)c2ccc(O)c(CO)c2)c1 | 1 | 0.81 | 31.6 | 0.5 | 1.26 | 15 | 158 | –
CC(=O)O.NC(=O)NCc1cccc(CCCCOCCCCCCNC[C@H](O)c2ccc(O)c(CO)c2)c1 | 0.501 | 1.64 | 7.94 | – | – | – | 15.8 | –
CC(=O)O.NC(=O)Nc1cc(CCCCOCCCCCCNC[C@H](O)c2ccc(O)c(CO)c2)cc(C(F)(F)F)c1 | 1 | 1.34 | 50.1 | – | – | – | 25.1 | –
NC(=O)CNC(=O)Nc1cccc(CCCCOCCCCCCNC[C@H](O)c2ccc(O)c(CO)c2)c1.O=CO | 0.251 | – | 31.6 | -0.78 | 0.251 | 9 | 100 | –
OCc1cc(C(O)CNCCCCCCOCCCCc2ccccc2)ccc1O (configuration not stated) [SALMETEROL] | – | – | – | 1.06 | – | – | – | bioavailability [7]: 66%; Time (Cavia porcellus [8]): 8 h
O=C(CNC(=O)Nc1cccc(CCCCOCCCCCCNC[C@H](O)c2ccc(O)c(CO)c2)c1)NC1CCCC1 | 0.316 | – | 10 | – | – | – | 12.6 | –
CC(=O)O.CCNC(=O)Nc1ccc(CCCCOCCCCCCNC[C@H](O)c2ccc(O)c(CO)c2)cc1 | 0.501 | 1.37 | 31.6 | – | – | – | 12.6 | –
CC(=O)O.Cc1cc(CCCCOCCCCCCNC[C@H](O)c2ccc(O)c(CO)c2)cc(NC(N)=O)c1 | 0.158 | 1.17 | 39.8 | 0.2 | 1.58 | 10 | 39.8 | bioavailability [9]: < 5%; half-life [10]: 54 min; half-life [11]: 60 min; clearance [12]: 6 mL/min/kg; bioavailability [13]: 6%; clearance [14]: 83 mL/min/kg; EC90 (Cavia porcellus [15]): 10000 nM; Time (Cavia porcellus [16]): 18 h; QH (Canis familiaris): < 67%; AUC [17]: 80.2 ng·h/mL; QH (Rattus norvegicus): 100%; Time (Cavia porcellus [8]): 7 h; Vd [18]: 2 L/kg; Vd [19]: 0.55 L/kg
CC(=O)O.CCNC(=O)NCc1cccc(CCCCOCCCCCCNC[C@H](O)c2ccc(O)c(CO)c2)c1 | 0.631 | 0.72 | 31.6 | – | – | – | 31.6 | –
CC(=O)O.O=C(Nc1cccc(CCCCOCCCCCCNC[C@H](O)c2ccc(O)c(CO)c2)c1)NC1CCCCC1 | 1 | 2.18 | 7.94 | – | – | – | 2.51 | –
CC(=O)O.NC(=O)Nc1cccc(CCCCOCCCCCCNC[C@H](O)c2ccc(O)c(CO)c2)c1 | 0.794 | 0.97 | 63.1 | -0.28 | 2.51 | 13.5 | 7.94 | –
